Calls of active or inactive are those of the source.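 Rule for the calls: active = IC50 at or below 50 µM; inactive = IC50 above 50 µM.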
What follows are molecules tested against RecBCD enzyme subunit RecC (Escherichia coli (strain K12)) + RecBCD enzyme subunit RecB (Escherichia coli (strain K12)) (UniProt P07648+P08394) (assay: Chi-specific cleavage inhibition potency, RecBCD – biochemical, radioactive gel readout, counter-screen for AddAB inhibitor project, dose response (AID 623942)). Conditions: purified RecBCD, Chi cutting/unwinding.
Outline: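 Assay system: purified Escherichia coli RecBCD helicase-nuclease complex; Input: 0.15 nM RecBCD; Reagent: 0.1 nM labeled Chi+F DNA plus 5 mM ATP; Dosing: dilution series from 500 µM nominal top concentration; Times: 1 min at 37 °C; Detection: gel autoradiography; Measure: IC50 from Chi-cut band reduction vs DMSO.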

Sequence of RecBCD enzyme subunit RecC (Escherichia coli (strain K12)) + RecBCD enzyme subunit RecB (Escherichia coli (strain K12)) (P07648 whole entry, looked up): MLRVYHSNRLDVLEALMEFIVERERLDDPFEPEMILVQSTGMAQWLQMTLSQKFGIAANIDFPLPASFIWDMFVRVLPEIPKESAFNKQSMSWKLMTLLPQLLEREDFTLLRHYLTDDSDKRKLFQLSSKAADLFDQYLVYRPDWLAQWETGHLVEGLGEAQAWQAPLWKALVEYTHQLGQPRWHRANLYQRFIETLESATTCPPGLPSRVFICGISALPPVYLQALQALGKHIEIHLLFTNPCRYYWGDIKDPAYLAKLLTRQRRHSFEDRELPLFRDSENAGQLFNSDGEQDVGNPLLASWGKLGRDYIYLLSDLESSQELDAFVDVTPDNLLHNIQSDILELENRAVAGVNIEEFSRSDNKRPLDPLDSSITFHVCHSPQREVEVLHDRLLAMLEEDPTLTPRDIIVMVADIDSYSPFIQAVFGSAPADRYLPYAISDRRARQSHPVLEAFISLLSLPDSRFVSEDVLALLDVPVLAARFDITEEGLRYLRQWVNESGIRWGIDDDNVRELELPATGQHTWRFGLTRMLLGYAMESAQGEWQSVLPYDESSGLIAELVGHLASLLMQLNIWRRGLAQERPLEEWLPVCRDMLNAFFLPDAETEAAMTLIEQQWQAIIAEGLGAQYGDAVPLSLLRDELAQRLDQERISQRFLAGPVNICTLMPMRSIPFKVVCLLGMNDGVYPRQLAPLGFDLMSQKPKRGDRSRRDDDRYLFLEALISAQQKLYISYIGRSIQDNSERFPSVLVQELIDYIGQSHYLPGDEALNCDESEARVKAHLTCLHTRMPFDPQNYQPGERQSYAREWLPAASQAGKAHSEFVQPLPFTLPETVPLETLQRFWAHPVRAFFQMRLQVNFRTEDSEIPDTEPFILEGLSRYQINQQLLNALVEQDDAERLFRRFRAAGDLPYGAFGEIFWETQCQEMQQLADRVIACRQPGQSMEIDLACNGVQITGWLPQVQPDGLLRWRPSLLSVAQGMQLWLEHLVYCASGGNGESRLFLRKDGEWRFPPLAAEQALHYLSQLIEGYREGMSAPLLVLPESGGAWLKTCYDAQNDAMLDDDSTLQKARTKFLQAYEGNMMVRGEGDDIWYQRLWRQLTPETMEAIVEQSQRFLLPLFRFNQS
Sequence of RecBCD enzyme subunit RecC (Escherichia coli (strain K12)) + RecBCD enzyme subunit RecB (Escherichia coli (strain K12)) (P08394 whole entry, looked up): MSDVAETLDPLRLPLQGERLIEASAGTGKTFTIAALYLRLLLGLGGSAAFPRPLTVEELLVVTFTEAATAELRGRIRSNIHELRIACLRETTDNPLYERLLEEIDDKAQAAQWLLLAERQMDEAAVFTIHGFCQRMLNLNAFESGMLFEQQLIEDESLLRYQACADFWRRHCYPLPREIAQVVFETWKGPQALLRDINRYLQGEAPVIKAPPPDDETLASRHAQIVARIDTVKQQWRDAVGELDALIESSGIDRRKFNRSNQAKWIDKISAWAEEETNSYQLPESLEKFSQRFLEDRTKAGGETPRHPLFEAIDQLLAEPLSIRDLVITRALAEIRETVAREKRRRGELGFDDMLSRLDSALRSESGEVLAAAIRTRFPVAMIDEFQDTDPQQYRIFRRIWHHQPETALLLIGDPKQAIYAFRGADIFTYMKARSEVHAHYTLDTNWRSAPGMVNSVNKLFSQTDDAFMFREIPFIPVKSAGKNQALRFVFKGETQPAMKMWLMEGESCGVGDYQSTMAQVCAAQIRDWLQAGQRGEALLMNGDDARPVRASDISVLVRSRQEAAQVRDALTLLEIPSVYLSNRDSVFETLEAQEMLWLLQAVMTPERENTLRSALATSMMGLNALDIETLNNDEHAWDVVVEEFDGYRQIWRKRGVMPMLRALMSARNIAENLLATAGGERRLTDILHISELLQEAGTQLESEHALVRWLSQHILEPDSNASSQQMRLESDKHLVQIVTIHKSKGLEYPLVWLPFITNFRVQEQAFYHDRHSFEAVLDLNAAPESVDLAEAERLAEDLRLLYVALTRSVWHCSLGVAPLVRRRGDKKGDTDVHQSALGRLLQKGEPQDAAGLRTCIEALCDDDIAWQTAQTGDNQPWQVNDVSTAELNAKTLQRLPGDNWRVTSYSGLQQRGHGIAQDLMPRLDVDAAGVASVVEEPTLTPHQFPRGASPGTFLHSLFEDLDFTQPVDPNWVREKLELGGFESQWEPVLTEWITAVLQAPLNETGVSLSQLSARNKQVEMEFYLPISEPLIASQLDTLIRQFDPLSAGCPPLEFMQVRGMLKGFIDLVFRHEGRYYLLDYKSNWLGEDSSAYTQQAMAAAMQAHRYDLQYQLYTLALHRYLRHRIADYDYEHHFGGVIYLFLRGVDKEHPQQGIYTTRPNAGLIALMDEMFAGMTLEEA

Q: With `CCn1cc(C(=O)O)c(=O)c2cnc(N3CCN(C(=S)Nc4ccccc4C(F)(F)F)CC3)nc21` as the molecule, how does the IC50 read?
A: 10 µM

Q: For `O=C(Nc1cccc(NC(=O)c2ccccc2Cl)c1)c1ccc([N+](=O)[O-])o1`, which IC50 is on record?
A: 20 µM

Q: `CCn1cc(C(=O)O)c(=O)c2cnc(N3CCN(C(=S)Nc4cccc(C(F)(F)F)c4)CC3)nc21` was tested. Which IC50 did it give?
A: 0.6 µM

Q: For `CCn1cc(C(=O)O)c(=O)c2cc(F)c(N3CCN(C(=S)Nc4ccccc4C(F)(F)F)CC3)cc21`, which IC50 is on record?
A: 20 µM

Q: `CCn1cc(C(=O)O)c(=O)c2cc(F)c(N3CCN(C(=S)Nc4cccc(C(F)(F)F)c4)CC3)cc21` was tested. Which IC50 did it give?
A: 0.6 µM

Q: How did the IC50 turn out when `C=CCn1c(Sc2ncc([N+](=O)[O-])s2)n[nH]c1=O` was run?
A: > 500 µM (inactive)

Q: For `NC(=O)c1ccsc1NC(=O)COC(=O)c1ccc([N+](=O)[O-])o1`, which IC50 is on record?
A: inactive

Q: For `Cc1ccc2nc(/C(C#N)=C\c3ccc([N+](=O)[O-])o3)[nH]c2c1`, which IC50 is on record?
A: 38 µM

Q: For `Cc1cccnc1NC(=O)c1ccc([N+](=O)[O-])o1`, which IC50 is on record?
A: > 500 µM (inactive)

Q: With `N#Cc1c(NC(=O)c2ccc([N+](=O)[O-])o2)sc2c1CCC2` as the molecule, how does the IC50 read?
A: 20 µM

Q: For `O=C(Nc1ccc(N2CCOCC2)cc1)c1ccc([N+](=O)[O-])o1`, which IC50 is on record?
A: inactive

Q: Which IC50 does the source give for `CC(=O)Nc1ccc2nc(NC(=O)c3ccc([N+](=O)[O-])o3)sc2c1` here?
A: > 500 µM (inactive)

Q: How did the IC50 turn out when `O=C(OCC(=O)c1cccs1)c1ccc([N+](=O)[O-])o1` was run?
A: > 500 µM (inactive)

Q: `O=C(Nc1ncccn1)c1ccc([N+](=O)[O-])o1` was tested. Which IC50 did it give?
A: 49 µM

Q: Which IC50 does the source give for `O=C(NCc1cccnc1)c1ccc([N+](=O)[O-])o1` here?
A: > 500 µM (inactive)

Source: PubChem BioAssay AID623942 (The Scripps Research Institute Molecular Screening Center, 2012)
